How the values were obtained:
[1] = biological target: Human immunodeficiency virus type 1 reverse transcriptase (Human immunodeficiency virus 1, UniProt Q72547); assay: Inhibition of His6-tagged HIV-1 reverse transcriptase RNase H using 5'-GTTTTCTTTTCCCCCCTGAC-3'-Fluorescein-labeled RNA/5'-CAAAAGAAAAGGGGGGACUG-3'-Dabcyl-labeled DNA as susbtrate incubated for 1 hr by fluorescence based assay
[2] = biological target: T1, Human immunodeficiency virus type 1 integrase (Human immunodeficiency virus 1, UniProt Q7ZJM1); assay: Inhibition of LEDGF/p75-dependent full length HIV-1 integrase expressed in Escherichia coli BL21(DE3) cells preincubated for 1 hr further incubated for 90 mins with biotin-labeled donor DNA and target DNA by HTRF assay
T1 sequence (Q7ZJM1 whole entry): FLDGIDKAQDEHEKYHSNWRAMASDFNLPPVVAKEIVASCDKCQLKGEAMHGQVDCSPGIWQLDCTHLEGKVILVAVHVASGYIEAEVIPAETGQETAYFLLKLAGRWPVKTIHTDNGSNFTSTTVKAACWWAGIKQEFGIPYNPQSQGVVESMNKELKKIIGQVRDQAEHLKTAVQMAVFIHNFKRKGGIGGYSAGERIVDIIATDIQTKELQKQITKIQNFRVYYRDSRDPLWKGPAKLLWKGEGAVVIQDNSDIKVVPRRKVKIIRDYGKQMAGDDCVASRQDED

[3] = biological target: T1, Human immunodeficiency virus type 1 integrase; assay: Inhibition of subunit exchanging activity of His and Flag-tagged HIV-1 integrase expressed in Escherichia coli BL21(DE3) cells after 2.5 hrs by HTRF assay
[4] = Inhibition of His-tagged HIV-1 integrase interaction with HIV-1 FLAG-tagged LEDGF/p75 expressed in Escherichia coli BL21(DE3) cells incubated for 30 mins followed by LEDGF addition measured after 4 hrs by HTRF assay; set-up: species or system Human immunodeficiency virus 1
[5] = test system: Human immunodeficiency virus 1; assay: Inhibition of His-tagged HIV-1 integrase interaction with HIV-1 FLAG-tagged LEDGF/p75 expressed in Escherichia coli BL21(DE3) cells at 100 uM incubated for 30 mins followed by LEDGF addition measured after 4 hrs by HTRF assay relative to control
[6] = biological target: Human immunodeficiency virus type 1 integrase (Human immunodeficiency virus 1) (UniProt Q7ZJM1)
Human immunodeficiency virus type 1 integrase (Human immunodeficiency virus 1), sequence (Q7ZJM1 as listed by the source): as the sequence (Q7ZJM1 whole entry) above

[7] = biological target: Human immunodeficiency virus type 1 reverse transcriptase (Human immunodeficiency virus 1) (UniProt Q72547); assay: Residual activity of His-tagged HIV-1 reverse transcriptase RNase H at 100 uM using 5'-GTTTTCTTTTCCCCCCTGAC-3'-Fluorescein-labeled RNA/5'-CAAAAGAAAAGGGGGGACUG-3'-Dabcyl-labeled DNA as susbtrate incubated for 1 hr by fluorescence based assay relative to control
[8] = biological target: Human immunodeficiency virus type 1 integrase (Human immunodeficiency virus 1) (UniProt Q7ZJM1); assay: Inhibition of LEDGF/p75-dependent full length HIV-1 integrase expressed in Escherichia coli BL21(DE3) cells at 100 uM preincubated for 1 hr further incubated for 90 mins with biotin-labeled donor DNA and target DNA by HTRF assay relative to control
Procedure, shortened: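 Added 9 nM biotinylated donor DNA, 50 nM Cy5 acceptor DNA and 50 nM LEDGF/p75. Incubation 90 min at 37 °C, then 4 nM europium-streptavidin added. HTRF read (excitation 314 nm, emission 668/620 nm).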

IC50 [1] [µM] | IC50 [2] [µM] | IC50 [3] [µM] | IC50 [4] [µM] | MI50 [6] [µM] | residual activity [7] [%] | inhibition [8] [%] | SMILES | inhibition [5] [%]
16.8 | 14 | > 100 | > 100 | > 100 |  |  | Cc1cc(=O)c2c(=O)oc3c4ccccc4oc(=O)c3c2o1 | 56
29.8 | 24 |  |  |  |  |  | Cc1cccc2c1oc(=O)c1c(O)cc(=O)oc12 | 
38.4 | 20 | > 100 | > 100 | > 100 |  |  | O=C(c1ccccc1)c1ccc2c(c1)N=CCC(c1c(O)c3c(=O)oc4ccccc4c3oc1=O)=N2 | 81
85.8 | 42 |  |  |  |  |  | CC(=O)CC(=O)c1c(O)c2c(=O)oc3ccccc3c2oc1=O | 
> 100 | 41.5 |  |  |  | 89 |  | Cc1ccc2c(c1)oc(=O)c1c(O)cc(=O)oc12 | 
61.3 | 21.5 |  |  |  |  |  | O=c1cc(O)c2c(=O)oc3ccc4ccccc4c3c2o1 | 
13.8 | 47.5 |  |  |  |  |  | CC(=O)CC(=O)c1c(O)c2c(=O)oc3ccc4ccccc4c3c2oc1=O | 
42.9 | > 100 |  |  |  |  | 78 | Cc1ccc2oc(=O)c3cc(C4=Nc5ccc(C(=O)c6ccccc6)cc5N=CC4)c(=O)oc3c2c1 | 
 |  |  | 13 | 10 |  |  | CCCC(C(=O)O)c1c(C)nc2ccc(Cl)cc2c1-c1ccccc1 (centres undefined) | 
26.3 | 8.5 |  |  |  |  |  | CC(=O)c1c(O)c2c(=O)oc3ccccc3c2oc1=O | 
51.8 | > 100 |  |  |  |  | 61 | Cc1cc(-c2c(O)c3c(=O)oc4ccccc4c3oc2=O)nn1-c1ccccc1 | 
51.2 | 11 | 85 | > 100 | > 100 |  |  | CC(=O)CC(=O)c1c(O)c2c(=O)oc3c4ccccc4ccc3c2oc1=O | 73
25.5 | 18.5 |  |  |  |  |  | CC(=O)c1c(O)c2c(=O)oc3c(C)cccc3c2oc1=O | 
24.7 | 7.5 | 57 | > 100 | > 100 |  |  | O=c1cc(O)c2c(=O)oc3c4ccccc4ccc3c2o1 | 53
> 100 | 22.4 |  |  |  | 63 |  | CC(=O)c1c(O)c2c(=O)oc3cc(C)ccc3c2oc1=O | 
 |  |  | > 100 |  |  |  | Cc1nnc(C(=O)NC(C)(C)c2nc(C(=O)NCc3ccc(F)cc3)c(O)c(=O)n2C)o1 | 100
6.75 | 6.45 | 56.5 | > 100 | > 100 |  |  | CC(=O)c1c(O)c2c(=O)oc3ccc(C)cc3c2oc1=O | 52
16.5 | 9.5 | 69 | > 100 | > 100 |  |  | Cc1ccc2oc(=O)c3c(O)cc(=O)oc3c2c1 | 55

— ChEMBL document CHEMBL4359896, “Chromenone derivatives as a versatile scaffold with dual mode of inhibition of HIV-1 reverse transcriptase-associated Ribonuclease H function and integrase activity” (Eur J Med Chem, 2019)
